Source: ChEMBL document CHEMBL3758071, “Phomanolides A and B from the Fungus Phoma sp.: Meroterpenoids Derived from a Putative Tropolonic Sesquiterpene via Hetero-Diels-Alder Reactions” (J Nat Prod, 2015)
pIC50: −log10 of the molar value. Active and inactive are the calls of the source. No cut-off for these calls is given here.

Legend:
Format in all cases: functional, cell-based
[1] = system: HeLa; experiment: Antiproliferative activity against human HeLa cells after 48 hrs by MTT assay
In short: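 HeLa cells were grown in RPMI 1640 with 10% FBS at 37 °C and 5% CO2 and seeded at 10^4 per well overnight. Serial dilutions (DMSO stock 10 mg/mL; vehicle 0.2% DMSO) were applied for 4 h at 37 °C, then the medium was replaced with fresh DMEM for 48 h. MTT (0.5 mg/mL) was added for 3 h in the dark, formazan dissolved in DMSO, and absorbance read at 540 nm. IC50 reported.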

[2] = Antiproliferative activity against human HCT116 cells after 48 hrs by MTT assay; settings: HCT-116, 48 h
In short: (§1)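 A549, T24 and HCT116 cells were grown in McCoy's 5A with 10% FBS at 37 °C and 5% CO2. Cells were seeded at 10^4 per well and attached overnight. They were exposed for 4 h to serial dilutions (DMSO stock 10 mg/mL; vehicle 0.2% DMSO), then grown 48 h in fresh DMEM. MTT (0.5 mg/mL) was added for 3 h, formazan dissolved in DMSO, and A540 read. IC50 reported.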

[3] = system: SH-SY5Y; experiment: Antiproliferative activity against human SH-SY5Y cells after 48 hrs by MTT assay
In short: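 SH-SY5Y cells were grown in DMEM with 10% FBS at 37 °C and 5% CO2, seeded at 10^4 cells/well and left to attach overnight. Cells were exposed to serial dilutions from a 10 mg/mL DMSO stock (vehicle 0.2% DMSO) for 4 h at 37 °C, then grown 48 h in fresh DMEM. MTT (0.5 mg/mL) was added for 3 h in the dark, formazan dissolved in DMSO, and absorbance read at 540 nm.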

[4] = Antiproliferative activity against human H4 cells after 48 hrs by MTT assay; settings: H4, 48 h
In short: (§2)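 H4 and U251 glioma cells were maintained in MEM-EBSS with 10% FBS at 37 °C and 5% CO2. Cells were plated at 10^4 per well and attached overnight. They were treated 4 h with serially diluted compound (DMSO stock 10 mg/mL; vehicle 0.2% DMSO), then given fresh DMEM for 48 h. MTT (0.5 mg/mL) was added for 3 h, DMSO used to solubilise, and A540 read. IC50 reported.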

[5] = system: A549; experiment: Antiproliferative activity against human A549 cells after 48 hrs by MTT assay; settings: A549, 48 h; in short: as §1
[6] = system: U-251; experiment: Antiproliferative activity against human U251 cells after 48 hrs by MTT assay; settings: U-251, 48 h; in short: as §2
[7] = Antiproliferative activity against human T24 cells after 48 hrs by MTT assay; settings: T-24, 48 h; in short: as §1
[8] = system: HeLa; experiment: Antiproliferative activity against human HeLa cells at 20 ug/ml after 48 hrs by MTT assay
[9] = system: T-24; experiment: Antiproliferative activity against human T24 cells at 20 ug/ml after 48 hrs by MTT assay
[10] = system: SH-SY5Y; experiment: Antiproliferative activity against human SH-SY5Y cells at 20 ug/ml after 48 hrs by MTT assay
[11] = system: U-251; experiment: Antiproliferative activity against human U251 cells at 20 ug/ml after 48 hrs by MTT assay
[12] = system: H4; experiment: Antiproliferative activity against human H4 cells at 20 ug/ml after 48 hrs by MTT assay
[13] = system: HCT-116; experiment: Antiproliferative activity against human HCT116 cells at 20 ug/ml after 48 hrs by MTT assay
[14] = system: A549; experiment: Antiproliferative activity against human A549 cells at 20 ug/ml after 48 hrs by MTT assay

Compound | pIC50 [1] | pIC50 [2] | pIC50 [3] | pIC50 [4] | pIC50 [5] | pIC50 [6] | pIC50 [7] | Activity [8] | Activity [9] | Activity [10] | Activity [11] | Activity [12] | Activity [13] | Activity [14]
Cc1cc(=O)c(O)cc2c1C[C@H]1CC(C)(C)/C=C/C[C@]3(C)Oc4cc(O)c(=O)cc(C)c4C[C@H]3C[C@H](O)[C@@]1(C)O2 | 8.09 | 7.51 | 7.10 | 6.89 | 7.51 | 7.00 | 7.90 | – | – | – | – | – | – | –
CC1=CC(=O)O[C@@]12C[C@H]1C[C@H](O)[C@@]3(C)Oc4cc(O)cc(C)c4C[C@H]3CC(C)(C)/C=C/C[C@]1(C)O/C2=C\C(=O)O | 4.84 | – | 4.09 | – | – | – | – | – | – | – | – | – | – | –
C/C1=C/CC(C)(C)[C@@H]2O[C@H]2C[C@@]2(C)O[C@@H]2C[C@@H]1O | – | – | – | – | – | – | – | inactive | inactive | inactive | inactive | inactive | inactive | inactive
Cn1nnc2c(C(N)=O)ncn2c1=O [TEMOZOLOMIDE] | – | – | < 4.00 | < 4.00 | – | < 4.00 | – | – | – | – | – | – | – | –
C/C1=C/CC(C)(C)/C=C/C[C@]2(C)OC3=CC(=O)O[C@]4(C)CC(=O)O[C@]34C[C@H]2C[C@@H]1O | – | – | – | – | – | – | – | inactive | inactive | inactive | inactive | inactive | inactive | inactive
